From ChEMBL document CHEMBL3612023, “Synthesis and in vitro characterization of novel fluorinated derivatives of the TSPO 18 kDa ligand SSR180575” (Eur J Med Chem, 2015)

experiment: Biotransformation in CD1 mouse liver microsomes at 5 uM measured at 20 mins by HPLC/ESI-MS/MS analysis; format: ADME; conditions: read-out: Drug metabolism
Outline: (§1)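 Hepatic microsomes (male CD1 mouse, male Sprague-Dawley rat, or pooled human) at 1 mg/mL protein with 1 mg/mL BSA; substrate 5 µM. Reference sample held 0 min without cofactor; test sample run 20 min with 1 mM NADPH. Reaction quenched with 1 volume ACN, proteins spun out, supernatant analysed by HPLC/ESI-MS/MS in positive SIR. % biotransformation = (1 − area B/area A) × 100.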

| SMILES | metabolised at 20 min, 5 µM [%] |
| --- | --- |
| COc1ccc(-n2nc(CC(=O)N(C)C)c3c4ccc(Cl)cc4n(C)c3c2=O)cc1 | 22 |
| CN(C)C(=O)Cc1nn(-c2ccc(OCCF)cc2)c(=O)c2c1c1ccc(Cl)cc1n2C | 0 |
| CN(C)C(=O)Cc1nn(-c2ccc(OCCCF)cc2)c(=O)c2c1c1ccc(Cl)cc1n2C | 4 |
| CN(C)C(=O)Cc1nn(-c2ccc(OCCCCF)cc2)c(=O)c2c1c1ccc(Cl)cc1n2C | 1 |
| CN(C)C(=O)Cc1nn(-c2ccc(OC/C=C/CF)cc2)c(=O)c2c1c1ccc(Cl)cc1n2C | 53 |
| CN(C)C(=O)Cc1nn(-c2ccc(OCC#CCF)cc2)c(=O)c2c1c1ccc(Cl)cc1n2C | 42 |
| CN(C)C(=O)Cc1nn(-c2ccc(OCCOCCF)cc2)c(=O)c2c1c1ccc(Cl)cc1n2C | 17 |
| CN(C)C(=O)Cc1nn(-c2ccc(OCCOCCOCCF)cc2)c(=O)c2c1c1ccc(Cl)cc1n2C | 69 |
| CN(C)C(=O)Cc1nn(-c2ccccc2)c(=O)c2c1c1ccc(Cl)cc1n2C | 21 |

Continued, values first:

| metabolised at 20 min, 5 µM [%] | SMILES |
| --- | --- |
| 5 | CN(C)C(=O)Cc1nn(-c2ccccc2)c(=O)c2c1c1ccc(Cl)cc1n2CCF |
| 31 | CN(C)C(=O)Cc1nn(-c2ccccc2)c(=O)c2c1c1ccc(Cl)cc1n2C/C=C/CF |
| 39 | CN(C)C(=O)Cc1nn(-c2ccccc2)c(=O)c2c1c1ccc(Cl)cc1n2CC#CCF |

experiment: Biotransformation in Sprague-Dawley rat liver microsomes at 5 uM measured at 20 mins by HPLC/ESI-MS/MS analysis; format: ADME; conditions: read-out: Drug metabolism; outline: as §1

| SMILES | metabolised at 20 min, 5 µM [%] |
| --- | --- |
| COc1ccc(-n2nc(CC(=O)N(C)C)c3c4ccc(Cl)cc4n(C)c3c2=O)cc1 | 4 |
| CN(C)C(=O)Cc1nn(-c2ccc(OCCF)cc2)c(=O)c2c1c1ccc(Cl)cc1n2C | 2 |
| CN(C)C(=O)Cc1nn(-c2ccc(OCCCF)cc2)c(=O)c2c1c1ccc(Cl)cc1n2C | 3 |
| CN(C)C(=O)Cc1nn(-c2ccc(OCCCCF)cc2)c(=O)c2c1c1ccc(Cl)cc1n2C | 13 |
| CN(C)C(=O)Cc1nn(-c2ccc(OC/C=C/CF)cc2)c(=O)c2c1c1ccc(Cl)cc1n2C | 41 |
| CN(C)C(=O)Cc1nn(-c2ccc(OCC#CCF)cc2)c(=O)c2c1c1ccc(Cl)cc1n2C | 25 |
| CN(C)C(=O)Cc1nn(-c2ccc(OCCOCCF)cc2)c(=O)c2c1c1ccc(Cl)cc1n2C | 11 |
| CN(C)C(=O)Cc1nn(-c2ccc(OCCOCCOCCF)cc2)c(=O)c2c1c1ccc(Cl)cc1n2C | 52 |
| CN(C)C(=O)Cc1nn(-c2ccccc2)c(=O)c2c1c1ccc(Cl)cc1n2C | 14 |

Second part, the compound after the results:

| metabolised at 20 min, 5 µM [%] | SMILES |
| --- | --- |
| 14 | CN(C)C(=O)Cc1nn(-c2ccccc2)c(=O)c2c1c1ccc(Cl)cc1n2CCF |
| 44 | CN(C)C(=O)Cc1nn(-c2ccccc2)c(=O)c2c1c1ccc(Cl)cc1n2C/C=C/CF |
| 26 | CN(C)C(=O)Cc1nn(-c2ccccc2)c(=O)c2c1c1ccc(Cl)cc1n2CC#CCF |

experiment: Biotransformation in human liver microsomes at 5 uM measured at 20 mins by HPLC/ESI-MS/MS analysis; format: ADME; conditions: read-out: Drug metabolism; outline: as §1

| SMILES | metabolised at 20 min, 5 µM [%] |
| --- | --- |
| COc1ccc(-n2nc(CC(=O)N(C)C)c3c4ccc(Cl)cc4n(C)c3c2=O)cc1 | 22 |
| CN(C)C(=O)Cc1nn(-c2ccc(OCCF)cc2)c(=O)c2c1c1ccc(Cl)cc1n2C | 0 |
| CN(C)C(=O)Cc1nn(-c2ccc(OCCCF)cc2)c(=O)c2c1c1ccc(Cl)cc1n2C | 4 |
| CN(C)C(=O)Cc1nn(-c2ccc(OCCCCF)cc2)c(=O)c2c1c1ccc(Cl)cc1n2C | 16 |
| CN(C)C(=O)Cc1nn(-c2ccc(OC/C=C/CF)cc2)c(=O)c2c1c1ccc(Cl)cc1n2C | 76 |
| CN(C)C(=O)Cc1nn(-c2ccc(OCC#CCF)cc2)c(=O)c2c1c1ccc(Cl)cc1n2C | 47 |
| CN(C)C(=O)Cc1nn(-c2ccc(OCCOCCF)cc2)c(=O)c2c1c1ccc(Cl)cc1n2C | 17 |
| CN(C)C(=O)Cc1nn(-c2ccc(OCCOCCOCCF)cc2)c(=O)c2c1c1ccc(Cl)cc1n2C | 81 |
| CN(C)C(=O)Cc1nn(-c2ccccc2)c(=O)c2c1c1ccc(Cl)cc1n2C | 10 |

The next lines start with the values.

| metabolised at 20 min, 5 µM [%] | SMILES |
| --- | --- |
| 19 | CN(C)C(=O)Cc1nn(-c2ccccc2)c(=O)c2c1c1ccc(Cl)cc1n2CCF |
| 38 | CN(C)C(=O)Cc1nn(-c2ccccc2)c(=O)c2c1c1ccc(Cl)cc1n2C/C=C/CF |
| 30 | CN(C)C(=O)Cc1nn(-c2ccccc2)c(=O)c2c1c1ccc(Cl)cc1n2CC#CCF |

experiment: n-octanol/buffer partition coefficient, log D of the compound at pH 7.4 by HPLC method; format: physicochemical; conditions: not given

| SMILES | logD |
| --- | --- |
| COc1ccc(-n2nc(CC(=O)N(C)C)c3c4ccc(Cl)cc4n(C)c3c2=O)cc1 | 3.01 |
| CN(C)C(=O)Cc1nn(-c2ccc(OCCF)cc2)c(=O)c2c1c1ccc(Cl)cc1n2C | 3.12 |
| CN(C)C(=O)Cc1nn(-c2ccc(OCCCF)cc2)c(=O)c2c1c1ccc(Cl)cc1n2C | 3.48 |
| CN(C)C(=O)Cc1nn(-c2ccc(OCCCCF)cc2)c(=O)c2c1c1ccc(Cl)cc1n2C | 3.75 |
| CN(C)C(=O)Cc1nn(-c2ccc(OC/C=C/CF)cc2)c(=O)c2c1c1ccc(Cl)cc1n2C | 3.62 |
| CN(C)C(=O)Cc1nn(-c2ccc(OCC#CCF)cc2)c(=O)c2c1c1ccc(Cl)cc1n2C | 3.54 |
| CN(C)C(=O)Cc1nn(-c2ccc(OCCOCCF)cc2)c(=O)c2c1c1ccc(Cl)cc1n2C | 3.11 |
| CN(C)C(=O)Cc1nn(-c2ccc(OCCOCCOCCF)cc2)c(=O)c2c1c1ccc(Cl)cc1n2C | 3.08 |
| CN(C)C(=O)Cc1nn(-c2ccccc2)c(=O)c2c1c1ccc(Cl)cc1n2CCCF | 3.38 |
| CN(C)C(=O)Cc1nn(-c2ccccc2)c(=O)c2c1c1ccc(Cl)cc1n2CCCCF | 3.66 |
| CN(C)C(=O)Cc1nn(-c2ccccc2)c(=O)c2c1c1ccc(Cl)cc1n2C | 2.97 |

Now from value to compound:

| logD | SMILES |
| --- | --- |
| 3.09 | CN(C)C(=O)Cc1nn(-c2ccccc2)c(=O)c2c1c1ccc(Cl)cc1n2CCF |
| 3.48 | CN(C)C(=O)Cc1nn(-c2ccccc2)c(=O)c2c1c1ccc(Cl)cc1n2C/C=C/CF |
| 3.44 | CN(C)C(=O)Cc1nn(-c2ccccc2)c(=O)c2c1c1ccc(Cl)cc1n2CC#CCF |
| 3.2 | CN(C)C(=O)Cc1nn(-c2ccccc2)c(=O)c2c1c1ccc(Cl)cc1n2CCOCCF |
| 3.19 | CN(C)C(=O)Cc1nn(-c2ccccc2)c(=O)c2c1c1ccc(Cl)cc1n2CCOCCOCCF |
